36 sequences from the array DNA melting data of Ke et al. (doi:10.1101/2024.01.08.574731) can be followed below.

Data set [1] is described as follows: melting temperature; fluorescence melt of hairpins on a sequencing array, two-state fit, raised by 9.35 °C to match UV melts. The note with it: sodium 0.088 M. In outline: (§1)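 Melting temperature and folding enthalpy were derived from bootstrapped two-state fits. The fitted temperatures were raised by 9.35 °C to agree with UV melts, and four replicates were combined by inverse variance. The underlying data were Cy3 fluorescence images of library hairpins, with annealed Cy3 and quencher oligos, on a sequenced MiSeq flow cell in 50 mM Na-HEPES pH 8.0, 25 mM NaCl, taken in 2.5 °C steps up to 60 °C, normalised to pre-quench Cy3 and to control constructs.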

Data set [2] can be described thus: folding enthalpy; higher = less favourable; fluorescence melt of hairpins on a sequencing array, two-state fit. The note with it: sodium 0.088 M. In a few lines: as §1

As to GGCAGTCGAAAGACCGCC (((.(((....))).))), the Tm in data set [1] came out at 58 °C. In data set [2], the folding enthalpy is -35 kcal/mol.

With GGCATAACGAAAGTTGCC (((..(((....)))))), the Tm in data set [1] was 50.8 °C. Further, the folding enthalpy in data set [2] is -26 kcal/mol.

Consider GGCATACGAAAGTAAGCC (((.(((....))).))), for which, in data set [1], the Tm stood at 54 °C. The folding enthalpy in data set [2] is -37.1 kcal/mol.

With GGCATCACGAAAGTGGCC (((..(((....)))))), the Tm in data set [1] was 48.2 °C. Also, the folding enthalpy in data set [2] was -21.9 kcal/mol.

Consider GGCATCGAAAGATGTGCC ((((((....)))..))), for which, in data set [1], the Tm is 46.4 °C. Besides, the folding enthalpy in data set [2] was -17.8 kcal/mol.

For GGCATCGCGAAAGCGGCC (((..(((....)))))), the Tm in data set [1] came to 54.9 °C. Moreover, the folding enthalpy in data set [2] is -17.4 kcal/mol.

As to GGCATCGGAAACGACGCC (((.(((....))).))), the Tm in data set [1] came to 52.3 °C. In addition, the folding enthalpy in data set [2] is -42.1 kcal/mol.

Turning to GGCATGCGAAAGCAAGCC (((.(((....))).))), in data set [1], the Tm came to 65.4 °C. Also, the folding enthalpy in data set [2] is -27.8 kcal/mol.

With GGCATGCGAAAGCACGCC (((.(((....))).))), in data set [1], the Tm was 63.4 °C. In addition, the folding enthalpy in data set [2] was -27.3 kcal/mol.

As for GGCATGGGAAACCATGTC (.(((((....))))).), the Tm in data set [1] came out at 52.5 °C. In addition, the folding enthalpy in data set [2] is -26.6 kcal/mol.

Consider GGCATTCGAAAGAACGCC (((.(((....))).))), for which, in data set [1], the Tm came to 50.6 °C. Besides, in data set [2], the folding enthalpy was -45.2 kcal/mol.

Turning to GGCATTGGAAACAACGCC (((.(((....))).))), the Tm in data set [1] turned out to be 44.6 °C. In addition, the folding enthalpy in data set [2] is -34.4 kcal/mol.

Consider GGCCAACGAAAGTTAGCC (((.(((....))).))), for which the Tm in data set [1] was determined as 50.1 °C. In addition, the folding enthalpy in data set [2] is -29.1 kcal/mol.

GGCCAAGAAATTGGCC ((((((....)))))): in data set [1], the Tm is 64.4 °C. The folding enthalpy in data set [2] is -40.1 kcal/mol.

As to GGCCAAGGAAACTCGGCC ((((.((....)).)))), the Tm in data set [1] came to 50.7 °C. Further, in data set [2], the folding enthalpy is -34 kcal/mol.

For the sequence GGCCAAGGAAACTTGACC ((.((((....)))).)), in data set [1], the Tm worked out at 43.1 °C. The folding enthalpy in data set [2] was -30.3 kcal/mol.

Consider GGCCACACGAAAGTGGCC (((..(((....)))))), for which the Tm in data set [1] was determined as 67.5 °C. Moreover, the folding enthalpy in data set [2] is -39.1 kcal/mol.

Consider GGCCACCGAAAGGTAGCC (((.(((....))).))), for which the Tm in data set [1] was found to be 57.5 °C. The folding enthalpy in data set [2] was -38.3 kcal/mol.

For GGCCACGAAAGTGAAGCC ((((((....)))..))), the Tm in data set [1] stood at 53.5 °C. Further, the folding enthalpy in data set [2] is -31.9 kcal/mol.

Regarding GGCCACGAAAGTGACGCC ((((((....)))..))), the Tm in data set [1] came to 52.1 °C. For the same sequence, the folding enthalpy in data set [2] was -21.7 kcal/mol.

As for GGCCACGAAAGTGCCGCC ((((((....)))..))), the Tm in data set [1] was found to be 59.8 °C. Moreover, the folding enthalpy in data set [2] was -32 kcal/mol.

Consider GGCCACGAAAGTGCGGCC ((((((....)))..))), for which the Tm in data set [1] was 55.6 °C. In data set [2], the folding enthalpy was -39.6 kcal/mol.

With GGCCACGGAAACGCGACC ((.(.((....)).).)), the Tm in data set [1] worked out at 36.7 °C. The folding enthalpy in data set [2] is -25.8 kcal/mol.

Turning to GGCCAGCGAAAGCTCGCC (((.(((....))).))), the Tm in data set [1] was 53.4 °C. Besides, the folding enthalpy in data set [2] was -38.9 kcal/mol.

In the case of GGCCAGGGAAACCCAGCC (((..((....))..))), the Tm in data set [1] was found to be 42.1 °C. Moreover, the folding enthalpy in data set [2] is -30.5 kcal/mol.

Regarding GGCCAGGGAAACCTGGTC (.(((((....))))).), the Tm in data set [1] worked out at 57.6 °C. The folding enthalpy in data set [2] was -33.5 kcal/mol.

Turning to GGCCAGGGAAACTTGGCC (((((.(....).))))), in data set [1], the Tm was 57 °C. Also, the folding enthalpy in data set [2] is -35.7 kcal/mol.

GGCCATGGAAACGTGGCC (((((.(....).))))): the Tm in data set [1] is 62 °C. Further, the folding enthalpy in data set [2] is -52.1 kcal/mol.

On to GGCCCACGAAAGTGTGCC (((.(((....))).))), for which, in data set [1], the Tm was found to be 58.1 °C. For the same sequence, the folding enthalpy in data set [2] was -49.1 kcal/mol.

In the case of GGCCCAGGAAACTAGGCC ((((.((....)).)))), the Tm in data set [1] was determined as 48.1 °C. The folding enthalpy in data set [2] was -30.3 kcal/mol.

As to GGCCCCCGAAAGGGCGCC (((.(((....))).))), the Tm in data set [1] came out at 58.3 °C. In data set [2], the folding enthalpy is -24.8 kcal/mol.

Take GGCCCCGAAAGGGAGGCC ((((((....)))..))): the Tm in data set [1] came to 64.5 °C. Also, the folding enthalpy in data set [2] was -26.9 kcal/mol.

In the case of GGCCCCGAAAGGGCAGCC ((((((....)))..))), the Tm in data set [1] turned out to be 58.6 °C. Further, the folding enthalpy in data set [2] is -12.8 kcal/mol.

Regarding GGCCCCGAAAGGGGTGCC ((((((....)))..))), the Tm in data set [1] turned out to be 59.1 °C. In data set [2], the folding enthalpy was -12.1 kcal/mol.

For the sequence GGCCGAACGAAAGTTGCC (((..(((....)))))), the Tm in data set [1] was 38.9 °C. The folding enthalpy in data set [2] is -23.5 kcal/mol.

As to GGCCGACGAAAGTCAGCC (((.(((....))).))), the Tm in data set [1] turned out to be 59.4 °C. Further, the folding enthalpy in data set [2] was -35.5 kcal/mol.
